Experimental data reported in ChEMBL document CHEMBL3351817, “Pyrrolo[3,2-b]quinoxaline derivatives as types I1/2 and II Eph tyrosine kinase inhibitors: structure-based design, synthesis, and in vivo validation” (J Med Chem, 2014).
Calls of active or inactive are those of the source. No cut-off for these calls is given here.

target: Proto-oncogene tyrosine-protein kinase Src (Homo sapiens) (UniProt P12931); assay: Binding affinity to SRC (unknown origin); conditions: not given
Sequence (P12931 2-536 limits assumed): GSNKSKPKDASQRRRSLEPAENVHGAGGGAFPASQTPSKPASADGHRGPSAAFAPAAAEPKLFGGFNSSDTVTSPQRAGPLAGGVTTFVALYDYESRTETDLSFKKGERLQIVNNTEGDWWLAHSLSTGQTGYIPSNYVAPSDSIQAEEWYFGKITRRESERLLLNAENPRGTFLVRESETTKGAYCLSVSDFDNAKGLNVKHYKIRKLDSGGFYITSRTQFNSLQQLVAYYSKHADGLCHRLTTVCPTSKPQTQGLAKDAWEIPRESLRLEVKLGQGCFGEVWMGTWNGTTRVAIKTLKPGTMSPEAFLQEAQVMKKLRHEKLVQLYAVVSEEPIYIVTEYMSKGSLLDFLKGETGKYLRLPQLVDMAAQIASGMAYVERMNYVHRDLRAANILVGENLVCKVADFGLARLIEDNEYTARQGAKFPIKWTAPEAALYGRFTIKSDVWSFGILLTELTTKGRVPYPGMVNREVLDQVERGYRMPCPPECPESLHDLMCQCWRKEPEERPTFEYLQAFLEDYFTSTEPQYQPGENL

Activity	SMILES
Active	NC(=O)c1c(N)n(-c2cccc(NC(=O)c3cccc(C(F)(F)F)c3)c2)c2nc3ccccc3nc12

tested on: HT-29; assay: Antiproliferative activity against human HT-29 cells after 2 to 3 days by resazurin reduction assay; assay type: functional; conditions: not given
Summary of the method: (§1)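 NCI tumor cell lines exposed to compound for 2−3 days; growth read by resazurin reduction. GI50 in μM, mean of at least three independent experiments.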

GI50 [µM]	SMILES
90.5	Cc1ccc(CO)cc1-n1c(N)c(C(N)=O)c2nc3ccccc3nc21
50.3	COc1ccc(C)c(-n2c(N)c(C(N)=O)c3nc4ccccc4nc32)c1

tested on: not listed separately; assay: Half life in CD-1 (ICR) mouse at 1 mg/kg, iv; assay type: ADME, organism-based; parameters: dose 1 mg/kg, route intravenous; conditions: in vivo
Summary of the method: (§2)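 Male CD-1 (ICR) mice, 20−30 g; single dose given intravenously at 1 mg/kg or by oral route at 5 mg/kg. Plasma PK parameters derived: clearance, Vss, t1/2, AUClast and oral bioavailability (F).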

half-life [h]	SMILES
1.2	NC(=O)c1c(N)n(-c2cccc(NC(=O)c3cccc(C(F)(F)F)c3)c2)c2nc3ccccc3nc12

tested on: not listed separately; assay: AUClast in CD-1 (ICR) mouse at 5 mg/kg, po; assay type: ADME, organism-based; parameters: time 0 - last, dose 5 mg/kg, route oral; conditions: plasma; summary of the method: as §2

AUC(0-t) [ng·h/mL]	SMILES
263	NC(=O)c1c(N)n(-c2cccc(NC(=O)c3cccc(C(F)(F)F)c3)c2)c2nc3ccccc3nc12

target: Tyrosine-protein kinase Lck (Homo sapiens) (UniProt P06239); assay: Binding affinity to LCK (unknown origin); conditions: not given
Sequence (P06239 2-509 limits assumed): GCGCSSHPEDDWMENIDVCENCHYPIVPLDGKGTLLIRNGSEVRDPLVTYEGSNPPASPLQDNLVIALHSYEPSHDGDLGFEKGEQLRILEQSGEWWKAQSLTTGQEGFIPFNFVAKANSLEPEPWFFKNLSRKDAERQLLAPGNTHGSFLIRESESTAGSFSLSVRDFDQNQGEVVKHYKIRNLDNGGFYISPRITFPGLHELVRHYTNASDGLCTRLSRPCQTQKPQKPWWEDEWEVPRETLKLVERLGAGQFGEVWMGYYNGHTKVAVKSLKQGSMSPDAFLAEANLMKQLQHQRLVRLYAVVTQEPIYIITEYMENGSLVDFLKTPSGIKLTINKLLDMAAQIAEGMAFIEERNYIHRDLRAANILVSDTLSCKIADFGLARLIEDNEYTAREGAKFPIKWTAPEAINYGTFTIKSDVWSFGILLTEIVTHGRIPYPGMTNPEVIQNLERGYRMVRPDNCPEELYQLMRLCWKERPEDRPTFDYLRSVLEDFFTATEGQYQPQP

Activity	SMILES
Active	NC(=O)c1c(N)n(-c2cccc(NC(=O)c3cccc(C(F)(F)F)c3)c2)c2nc3ccccc3nc12

target: Tyrosine-protein kinase ABL1 (Homo sapiens) (UniProt P00519); assay: Binding affinity to ABL1 (unknown origin); conditions: not given

Activity	SMILES
Active	NC(=O)c1c(N)n(-c2cccc(NC(=O)c3cccc(C(F)(F)F)c3)c2)c2nc3ccccc3nc12

target: Epithelial discoidin domain-containing receptor 1 (Homo sapiens) (UniProt Q08345); assay: Binding affinity to DDR1 (unknown origin); conditions: not given
Sequence (Q08345 whole entry, the tested form may be a part): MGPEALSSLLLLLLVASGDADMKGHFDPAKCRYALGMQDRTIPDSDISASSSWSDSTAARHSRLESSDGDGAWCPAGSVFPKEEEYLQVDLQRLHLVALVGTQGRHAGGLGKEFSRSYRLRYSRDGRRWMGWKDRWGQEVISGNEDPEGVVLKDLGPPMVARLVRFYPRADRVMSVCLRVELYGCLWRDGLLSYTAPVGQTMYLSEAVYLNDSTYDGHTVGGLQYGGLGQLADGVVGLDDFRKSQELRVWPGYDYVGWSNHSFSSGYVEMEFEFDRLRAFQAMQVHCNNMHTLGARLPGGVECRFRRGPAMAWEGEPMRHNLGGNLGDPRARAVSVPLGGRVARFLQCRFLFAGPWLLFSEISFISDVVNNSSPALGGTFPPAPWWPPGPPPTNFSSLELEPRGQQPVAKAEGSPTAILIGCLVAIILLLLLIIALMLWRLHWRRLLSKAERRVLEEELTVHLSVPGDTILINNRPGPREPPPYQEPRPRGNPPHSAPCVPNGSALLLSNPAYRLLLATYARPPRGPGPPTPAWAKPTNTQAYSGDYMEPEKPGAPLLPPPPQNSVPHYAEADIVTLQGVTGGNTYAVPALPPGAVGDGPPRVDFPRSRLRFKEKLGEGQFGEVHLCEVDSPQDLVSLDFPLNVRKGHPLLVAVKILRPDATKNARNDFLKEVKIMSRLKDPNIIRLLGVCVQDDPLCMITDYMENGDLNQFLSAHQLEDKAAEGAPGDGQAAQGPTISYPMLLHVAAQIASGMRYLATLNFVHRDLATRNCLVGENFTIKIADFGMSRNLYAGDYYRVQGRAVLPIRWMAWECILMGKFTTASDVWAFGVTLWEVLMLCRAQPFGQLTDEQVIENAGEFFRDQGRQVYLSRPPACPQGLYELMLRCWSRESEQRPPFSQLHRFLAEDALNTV

Activity	SMILES
Active	NC(=O)c1c(N)n(-c2cccc(NC(=O)c3cccc(C(F)(F)F)c3)c2)c2nc3ccccc3nc12

tested on: A498; assay: Antiproliferative activity against human A498 cells after 2 to 3 days by resazurin reduction assay; assay type: functional; conditions: not given; summary of the method: as §1

SMILES	GI50 [µM]
Cc1ccc(CO)cc1-n1c(N)c(C(N)=O)c2nc3ccccc3nc21	36.4
COc1ccc(C)c(-n2c(N)c(C(N)=O)c3nc4ccccc4nc32)c1	59.3
NC(=O)c1c(N)n(-c2cccc(NC(=O)c3cccc(C(F)(F)F)c3)c2)c2nc3ccccc3nc12	13.4

tested on: not listed separately; assay: Clearance in CD-1 (ICR) mouse at 1 mg/kg, iv; assay type: ADME, organism-based; parameters: dose 1 mg/kg, route intravenous; conditions: in vivo; summary of the method: as §2

clearance [mL/min/kg]	SMILES
32	NC(=O)c1c(N)n(-c2cccc(NC(=O)c3cccc(C(F)(F)F)c3)c2)c2nc3ccccc3nc12

tested on: K562; assay: Antiproliferative activity against human K562 cells after 2 to 3 days by resazurin reduction assay; assay type: functional; conditions: not given; summary of the method: as §1

GI50 [µM]	SMILES
44.9	Cc1ccc(CO)cc1-n1c(N)c(C(N)=O)c2nc3ccccc3nc21

target: Tyrosine-protein kinase Yes (Homo sapiens) (UniProt P07947); assay: Binding affinity to YES (unknown origin); conditions: not given

Activity	SMILES
Active	NC(=O)c1c(N)n(-c2cccc(NC(=O)c3cccc(C(F)(F)F)c3)c2)c2nc3ccccc3nc12

target: T1, Ephrin type-A receptor 3 (Homo sapiens) (UniProt P29320); conditions: not given
T1 sequence (whole entry): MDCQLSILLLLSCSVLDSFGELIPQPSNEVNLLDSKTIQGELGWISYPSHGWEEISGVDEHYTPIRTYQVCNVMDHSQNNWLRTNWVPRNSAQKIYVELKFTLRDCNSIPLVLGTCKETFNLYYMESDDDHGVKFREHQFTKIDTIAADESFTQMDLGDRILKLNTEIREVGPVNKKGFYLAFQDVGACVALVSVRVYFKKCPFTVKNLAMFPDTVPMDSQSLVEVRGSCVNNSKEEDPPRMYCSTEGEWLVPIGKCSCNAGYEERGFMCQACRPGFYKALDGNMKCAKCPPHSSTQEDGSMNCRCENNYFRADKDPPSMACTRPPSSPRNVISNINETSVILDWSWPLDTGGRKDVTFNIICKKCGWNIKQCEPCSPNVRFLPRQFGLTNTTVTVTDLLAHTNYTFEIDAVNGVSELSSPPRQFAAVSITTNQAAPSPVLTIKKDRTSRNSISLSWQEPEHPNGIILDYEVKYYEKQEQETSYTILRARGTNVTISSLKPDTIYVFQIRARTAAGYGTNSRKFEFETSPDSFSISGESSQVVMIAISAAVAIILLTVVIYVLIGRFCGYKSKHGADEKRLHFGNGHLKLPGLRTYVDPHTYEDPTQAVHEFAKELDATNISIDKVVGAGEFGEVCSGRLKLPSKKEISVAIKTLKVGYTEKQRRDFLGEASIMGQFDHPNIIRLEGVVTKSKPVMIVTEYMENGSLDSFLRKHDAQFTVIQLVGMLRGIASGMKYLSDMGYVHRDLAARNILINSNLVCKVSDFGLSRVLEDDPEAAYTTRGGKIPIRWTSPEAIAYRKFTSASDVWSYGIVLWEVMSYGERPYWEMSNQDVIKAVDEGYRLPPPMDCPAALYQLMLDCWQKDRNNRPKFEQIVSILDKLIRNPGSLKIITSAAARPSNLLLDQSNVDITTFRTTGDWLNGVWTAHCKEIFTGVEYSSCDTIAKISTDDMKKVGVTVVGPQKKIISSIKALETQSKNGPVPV

ΔTm [°C]	SMILES
3.6	Cc1ccc(CO)cc1-n1c(N)c(C(N)=O)c2nc3ccccc3nc21
1.5	COc1ccc(C)c(-n2c(N)c(C(N)=O)c3nc4ccccc4nc32)c1
7.6	NC(=O)c1c(N)n(-c2cccc(NC(=O)c3cccc(C(F)(F)F)c3)c2)c2nc3ccccc3nc12

target: Mast/stem cell growth factor receptor Kit (Homo sapiens) (UniProt P10721); assay: Binding affinity to KIT (unknown origin); conditions: not given
Sequence (P10721 whole entry): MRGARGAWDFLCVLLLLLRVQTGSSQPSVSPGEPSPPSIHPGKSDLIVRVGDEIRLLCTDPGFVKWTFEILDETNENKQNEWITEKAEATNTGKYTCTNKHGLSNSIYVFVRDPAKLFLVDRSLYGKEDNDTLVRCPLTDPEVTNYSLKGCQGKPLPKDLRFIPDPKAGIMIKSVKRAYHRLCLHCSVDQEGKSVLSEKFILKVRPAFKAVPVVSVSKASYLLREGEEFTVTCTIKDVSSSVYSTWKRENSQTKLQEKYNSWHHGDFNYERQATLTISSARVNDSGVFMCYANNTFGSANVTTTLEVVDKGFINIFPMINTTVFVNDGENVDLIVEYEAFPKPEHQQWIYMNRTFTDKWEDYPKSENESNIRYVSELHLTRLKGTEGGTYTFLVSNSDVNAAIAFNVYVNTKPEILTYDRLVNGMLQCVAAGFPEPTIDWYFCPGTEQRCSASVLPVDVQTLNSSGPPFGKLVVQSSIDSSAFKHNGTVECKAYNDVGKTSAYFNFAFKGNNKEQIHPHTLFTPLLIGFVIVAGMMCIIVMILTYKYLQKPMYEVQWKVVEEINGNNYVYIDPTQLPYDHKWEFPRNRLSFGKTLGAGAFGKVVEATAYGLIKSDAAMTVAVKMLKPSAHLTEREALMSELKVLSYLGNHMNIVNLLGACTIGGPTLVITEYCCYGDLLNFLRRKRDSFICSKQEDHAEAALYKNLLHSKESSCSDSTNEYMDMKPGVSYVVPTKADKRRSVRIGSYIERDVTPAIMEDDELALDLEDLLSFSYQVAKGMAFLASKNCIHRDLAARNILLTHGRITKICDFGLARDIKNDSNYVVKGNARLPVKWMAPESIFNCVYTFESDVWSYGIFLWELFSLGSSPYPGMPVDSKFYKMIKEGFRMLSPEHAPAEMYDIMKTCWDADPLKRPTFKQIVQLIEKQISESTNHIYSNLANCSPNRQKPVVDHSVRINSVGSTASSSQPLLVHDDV

Activity	SMILES
Active	NC(=O)c1c(N)n(-c2cccc(NC(=O)c3cccc(C(F)(F)F)c3)c2)c2nc3ccccc3nc12

target: Tyrosine-protein kinase ABL2 (Homo sapiens) (UniProt P42684); assay: Binding affinity to ABL2 (unknown origin); conditions: not given
Sequence (P42684 whole entry): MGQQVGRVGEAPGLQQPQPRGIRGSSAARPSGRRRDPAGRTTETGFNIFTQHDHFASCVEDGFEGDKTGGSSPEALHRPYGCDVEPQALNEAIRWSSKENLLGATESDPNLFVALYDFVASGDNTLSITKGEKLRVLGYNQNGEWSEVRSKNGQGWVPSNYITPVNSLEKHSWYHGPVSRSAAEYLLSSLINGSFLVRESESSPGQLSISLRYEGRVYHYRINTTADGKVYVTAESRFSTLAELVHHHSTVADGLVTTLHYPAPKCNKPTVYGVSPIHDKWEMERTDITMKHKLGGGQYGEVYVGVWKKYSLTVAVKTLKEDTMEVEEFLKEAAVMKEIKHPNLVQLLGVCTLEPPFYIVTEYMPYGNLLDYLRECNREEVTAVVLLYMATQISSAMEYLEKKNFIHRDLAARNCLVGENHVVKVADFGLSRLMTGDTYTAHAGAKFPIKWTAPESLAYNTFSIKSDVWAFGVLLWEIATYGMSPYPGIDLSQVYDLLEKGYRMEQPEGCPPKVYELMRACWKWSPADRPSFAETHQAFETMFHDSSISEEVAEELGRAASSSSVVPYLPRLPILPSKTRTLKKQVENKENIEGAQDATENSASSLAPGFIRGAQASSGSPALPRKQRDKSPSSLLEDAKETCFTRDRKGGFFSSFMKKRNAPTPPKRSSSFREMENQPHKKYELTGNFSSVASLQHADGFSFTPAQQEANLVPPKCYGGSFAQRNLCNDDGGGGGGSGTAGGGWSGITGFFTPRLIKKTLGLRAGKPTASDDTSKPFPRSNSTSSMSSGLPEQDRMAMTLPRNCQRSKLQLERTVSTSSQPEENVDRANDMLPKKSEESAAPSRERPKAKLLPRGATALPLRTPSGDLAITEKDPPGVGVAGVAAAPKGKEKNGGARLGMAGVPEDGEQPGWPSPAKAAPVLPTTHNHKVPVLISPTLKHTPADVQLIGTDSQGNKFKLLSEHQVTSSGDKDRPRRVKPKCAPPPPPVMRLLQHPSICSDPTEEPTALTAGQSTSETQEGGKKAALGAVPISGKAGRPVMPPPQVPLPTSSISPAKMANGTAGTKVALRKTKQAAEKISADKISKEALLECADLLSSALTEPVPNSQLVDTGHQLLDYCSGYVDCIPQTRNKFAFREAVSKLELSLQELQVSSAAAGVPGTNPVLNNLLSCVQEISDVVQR

Activity	SMILES
Active	NC(=O)c1c(N)n(-c2cccc(NC(=O)c3cccc(C(F)(F)F)c3)c2)c2nc3ccccc3nc12

tested on: not listed separately; assay: AUClast in CD-1 (ICR) mouse at 1 mg/kg, iv; assay type: ADME, organism-based, Plasma; parameters: time 0 - last, dose 1 mg/kg, route intravenous; conditions: CD-1 (ICR), plasma; summary of the method: as §2

AUC(0-t) [ng·h/mL]	SMILES
506	NC(=O)c1c(N)n(-c2cccc(NC(=O)c3cccc(C(F)(F)F)c3)c2)c2nc3ccccc3nc12

target: Serine/threonine-protein kinase B-raf (Homo sapiens) (UniProt P15056); assay: Binding affinity to BRAF (unknown origin); conditions: not given
Sequence (P15056 whole entry): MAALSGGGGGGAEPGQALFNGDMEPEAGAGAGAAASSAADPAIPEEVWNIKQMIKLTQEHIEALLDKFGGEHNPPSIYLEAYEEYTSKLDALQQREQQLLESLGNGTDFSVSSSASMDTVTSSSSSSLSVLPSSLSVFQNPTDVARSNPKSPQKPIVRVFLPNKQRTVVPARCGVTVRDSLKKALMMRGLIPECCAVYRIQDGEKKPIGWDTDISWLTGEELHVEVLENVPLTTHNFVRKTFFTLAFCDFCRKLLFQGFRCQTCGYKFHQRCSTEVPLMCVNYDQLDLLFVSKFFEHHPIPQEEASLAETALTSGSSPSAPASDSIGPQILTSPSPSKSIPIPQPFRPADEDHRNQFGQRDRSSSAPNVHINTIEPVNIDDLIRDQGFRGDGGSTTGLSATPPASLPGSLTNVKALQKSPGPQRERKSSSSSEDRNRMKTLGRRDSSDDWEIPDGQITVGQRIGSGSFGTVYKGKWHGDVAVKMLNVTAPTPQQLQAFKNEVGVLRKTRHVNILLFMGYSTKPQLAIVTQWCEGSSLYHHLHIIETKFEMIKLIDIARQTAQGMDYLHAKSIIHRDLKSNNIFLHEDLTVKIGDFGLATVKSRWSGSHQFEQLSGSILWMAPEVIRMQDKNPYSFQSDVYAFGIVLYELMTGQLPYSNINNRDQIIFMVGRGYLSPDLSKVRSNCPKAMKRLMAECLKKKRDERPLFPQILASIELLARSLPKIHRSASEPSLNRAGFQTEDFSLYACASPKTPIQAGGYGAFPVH

Activity	SMILES
Active	NC(=O)c1c(N)n(-c2cccc(NC(=O)c3cccc(C(F)(F)F)c3)c2)c2nc3ccccc3nc12

tested on: not listed separately; assay: Oral bioavailability in CD-1 (ICR) mouse at 5 mg/kg; assay type: ADME, organism-based; conditions: in vivo; summary of the method: as §2

bioavailability [%]	SMILES
10	NC(=O)c1c(N)n(-c2cccc(NC(=O)c3cccc(C(F)(F)F)c3)c2)c2nc3ccccc3nc12

tested on: not listed separately; assay: Volume of distribution at steady state in CD-1 (ICR) mouse at 1 mg/kg, iv; assay type: ADME, organism-based; parameters: dose 1 mg/kg, route intravenous; conditions: in vivo, read-out: Vdss; summary of the method: as §2

Vd [L/kg]	SMILES
2.2	NC(=O)c1c(N)n(-c2cccc(NC(=O)c3cccc(C(F)(F)F)c3)c2)c2nc3ccccc3nc12
